Data as given in publication PMC6188675 (Journal of medicinal chemistry, 2013).

Legend:
LNCaP cells = test: MTT cytotoxicity assay in LNCaP cells; assay type: cell-based
[1] = target: IN strand transfer catalysis (Human immunodeficiency virus type 1 group M subtype B, UniProt P12497); test: IN enzymatic assay, strand transfer; assay type: biochemical, HIV-1
[2] = target: IN 3'-processing catalysis (Human immunodeficiency virus type 1 group M subtype B, UniProt P12497); test: IN enzymatic assay, 3'-processing; assay type: biochemical, HIV-1
[3] = tested on: Flag-6x-histidine construct; test: Quench counter-screen; settings: compounds tested at 10 µM
Method in brief: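 Run as the integrase–LEDGF/p75 AlphaScreen, with one Flag-6xhistidine construct replacing both proteins. Compound incubations were 30 min then 60 min at 4 °C. Ni-chelate donor and anti-FLAG acceptor beads were added at 20 µg/mL each for 1 h at 30 °C, kept from light. Acceptor-bead emission gave percent inhibition.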

HIV-1 = test: Antiviral MTT/MT-4 assay; assay type: cell-based; settings: MT-4 cells, 13 µM

SMILES | cytotoxicity in MTT LNCaP assay (in words) (LNCaP cells) | IC50 [1] [µM] | IC50 [2] [µM] | Quench % Inhib. [3] [%] | antiviral activity at maximum testable concentration (HIV-1)
COc1cccc(NCc2ccc(O)c3ncccc23)c1 [Q2–7] | notable cytotoxicity | > 20 | > 20 | <50 | 
Oc1ccc(CNc2cccc(C(F)(F)F)c2)c2cccnc12 [Q2–5] |  | > 20 | > 20 | <50 | 
Oc1ccc(CNc2ccccc2Cl)c2cccnc12 [Q2–14] |  |  |  | <50 | 
COc1ccc(C(NC(C)=O)c2cc([N+](=O)[O-])c3cccnc3c2O)cc1OC (stereo not shown) [Q1–7] |  |  |  | <50 | 
CCC(=O)NC(c1ccccc1OC)c1ccc2cccnc2c1O (stereo not shown) [Q1–2] | notable cytotoxicity | > 20 | > 20 | <50 | 
CCOCc1ccc(O)c2ncccc12 [QC, 5-(ethoxymethyl)quinolin-8-ol] |  | > 20 | > 20 | <50 | 
Cc1ccccc1NCc1ccc(O)c2ncccc12 [Q2-1] |  |  |  | <50 | 
Oc1ccccc1C(Nc1nccs1)c1ccc2cccnc2c1O (stereo not shown) [Q1–12] |  |  |  | <50 | 
CCOC(=O)C1CCCN(Cc2ccc(O)c3ncccc23)C1 (stereo not shown) [Q3–6] |  |  |  | <50 | 
Cc1cccc(NCc2ccc(O)c3ncccc23)c1 [Q2–11] |  | > 20 | > 20 | <50 | 
Cc1ccc(NCc2ccc(O)c3ncccc23)cc1C [Q2–13, 5-(((3,4-dimethylphenyl)amino)methyl)quinolin-8-ol] |  |  |  | <50 | 
CCC(=O)NC(c1ccc(OC)cc1)c1cc([N+](=O)[O-])c2cccnc2c1O (stereo not shown) [Q1–4] |  | > 20 | > 20 | <50 | 
CC(=O)NC(c1ccccc1)c1cc(Cl)c2cccnc2c1O (stereo not shown) [Q1–5] |  | > 20 | > 20 | <50 | 
CCOc1ccc(NCc2ccc(O)c3ncccc23)cc1 [Q2–12] |  |  |  | <50 | 
CCC(=O)NC(c1ccco1)c1cc(Cl)c2cccnc2c1O (stereo not shown) [Q1–8] |  |  |  | <50 | 
Oc1ccc(CN2CCN(Cc3ccccc3)CC2)c2cccnc12 [Q3–9] |  | > 20 | > 20 | <50 | 
CCCC(=O)NC(c1ccccc1)c1ccc2cccnc2c1O (stereo not shown) [Q1-1] | notable cytotoxicity | > 20 | > 20 | <50 | 
CCCC(=O)NC(c1ccc(OC)cc1)c1ccc2cccnc2c1O (stereo not shown) [Q1–11] |  |  |  | <50 | 
Cc1cccnc1NCc1ccc(O)c2ncccc12 [Q2–9] |  | > 20 | > 20 | <50 | 

SMILES | cytotoxicity in MTT LNCaP assay (in words) (LNCaP cells) | IC50 [1] [µM] | IC50 [2] [µM] | Quench % Inhib. [3] [%] | antiviral activity at maximum testable concentration (HIV-1)
CCC(=O)NC(c1cccs1)c1cc([N+](=O)[O-])c2cccnc2c1O (stereo not shown) [Q1–6] |  | > 20 | > 20 | <50 | 
Oc1ccc(CN2CCN(c3ccccc3)CC2)c2cccnc12 [Q3–7] | notable cell-growth inhibition |  |  | <50 | 
Oc1c(Cl)cc(Cl)c2cccnc12 [QB, 5,7-dichloroquinolin-8-ol] |  | > 20 | > 20 | <50 | 
CN1CCN(Cc2ccc(O)c3ncccc23)CC1 [Q3-2] | negligible inhibition of cell growth |  |  | <50 | 
Oc1ccc(CNc2ccccc2F)c2cccnc12 [Q2–10] |  | > 20 | > 20 | <50 | 
Cc1cccc(NCc2ccc(O)c3ncccc23)n1 [Q2–4] |  | > 20 | > 20 | <50 | 
Oc1ccc(CNc2ccc(C(F)(F)F)cc2)c2cccnc12 [Q2–3] |  | > 20 | > 20 | <50 | 
Oc1ccc(CN2CCCCC2)c2cccnc12 [Q3-1] | negligible inhibition of cell growth |  |  | <50 | 
Cc1cccc(NCc2ccc(O)c3ncccc23)c1C [Q2–6] |  | > 20 | > 20 | <50 | no antiviral activity could be detected
CCOC(=O)C1CCN(Cc2ccc(O)c3ncccc23)CC1 [Q3–8] |  | > 20 | > 20 | <50 | 
Oc1ccc(Cl)c2cccnc12 [QA, 5-chloroquinolin-8-ol] |  | > 20 | > 20 | <50 | 
Oc1ccc(Cc2ccc(O)c3ncccc23)c2cccnc12 [Q2-2] | notable cytotoxicity |  |  | <50 | 
Cc1ccc(S(=O)(=O)NC(=O)Oc2cccc3cccnc23)cc1 [Q4-1] | low cytotoxicity | > 20 | > 20 | <50 | 
CC(=O)NC(c1ccc(N(C)C)cc1)c1cc(Cl)c2cccnc2c1O (stereo not shown) [Q1–10] |  |  |  | <50 | 
O=C(CC(Sc1cccc2cccnc12)c1ccc(F)cc1)c1cccs1 (stereo not shown) [Q5-2] |  | > 20 | > 20 | <50 | 
Cc1ccc(NCc2ccc(O)c3ncccc23)cc1 [Q2–8, 5-((p-tolylamino)methyl)quinolin-8-ol] |  |  |  | <50 | 
COc1cccc(C(NC(C)=O)c2ccc3cccnc3c2O)c1 (stereo not shown) [Q1–3] |  | > 20 | > 20 | <50 | 
O=C(CC(Sc1cccc2cccnc12)c1ccc(OC(F)F)cc1)c1ccco1 (stereo not shown) [Q5-1] |  | > 20 | > 20 | <50 | 
CCC(=O)NC(c1ccc(OC)c(OC)c1)c1cc(Cl)c2cccnc2c1O (stereo not shown) [Q1–9] |  |  |  | <50 | 
